What all share (type): functional, organism-based
The test system of experiment [1] is Mus musculus. Put plainly: Antiapoptotic activity in C57BL/6 mouse assessed as reduction of DSS-induced cleaved caspase-3 level in colon at 7.5 to 30 mg/kg, ip qd administered on day 6 to 12 post DSS-challenge measured on day 13 by Western blotting analysis. The procedure, abridged: (§1)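 Male C57BL/6 mice (7–8 wk) given 2.0% (w/v) DSS in drinking water days 0–5. Colitic mice were selected on day 6 and dosed ip once daily, days 6–12, saline vehicle; n = 8/group. Day 13: colon homogenized in RIPA, 50 μg protein run on 10–12% SDS-PAGE. Blots probed for cleaved caspase-3/-9, detected by ECL, β-actin for loading, densitometry; n = 5.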
Background: A western blot detects proteins with antibodies after separation by electrophoresis.

Experiment [2] concerns Mus musculus. Put plainly: Antiulcerative colitis activity in ip dosed C57BL/6 mouse assessed as inhibition of DSS-induced shortening of colon length administered qd on day 6 to 12 post DSS-challenge measured on day 13. The procedure, abridged:
(§2)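 Mice (male C57BL/6, 20–24 g) drank 2.0% DSS for 5 days. Animals with weight loss, diarrhea and bleeding on day 6 were randomized and given ip doses once daily to day 12, saline as vehicle; n = 8. Colon length was measured after sacrifice on day 13.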

In experiment [3] the test system is Mus musculus. Put plainly: Antiulcerative colitis activity in C57BL/6 mouse assessed as recovery of DSS-induced body weight loss at 7.5 to 30 mg/kg, ip qd administered on day 6 to 12 post DSS-challenge measured on day 8. The method, boiled down: (§3)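 In male C57BL/6 mice given 2.0% (w/v) DSS in drinking water days 0–5, then dosed ip daily days 6–12 (n = 8), body weight was checked daily. Change was also taken as weight before induction minus weight just before sacrifice on day 13.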

Experiment [4] has as its system Mus musculus. Description: Antiinflammatory activity in ip dosed C57BL/6 mouse assessed as reduction of DSS-induced IL-1beta production in colon administered qd on day 6 to 12 post DSS-challenge measured on day 13 by ELISA. The method, boiled down: (§4)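 Colitis induced in male C57BL/6 mice with 2.0% (w/v) DSS drinking water for days 0–5, then ip once daily days 6–12 (saline vehicle); 8 mice/group. Day 13: colon homogenized in phosphate buffer with Tween-20, PMSF, benzethonium chloride, EDTA and aprotinin, spun 16000g 15 min at 4 °C. TNF-α, IL-1β, IL-6 and IL-10 measured by ELISA, normalized to Bradford protein, reported as pg/mg.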
(In general: ELISA stands for enzyme-linked immunosorbent assay.)

In experiment [5] the test system is Mus musculus. Description: Antiulcerative colitis activity in C57BL/6 mouse assessed as attenuation of DSS-induced crypt destruction at 7.5 to 30 mg/kg, ip qd administered on day 6 to 12 post DSS-challenge measured on day 13 by hematoxylin/eosin staining-based assay. The procedure, abridged: (§5)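 DSS colitis (2.0% in drinking water, 5 days) in male C57BL/6 mice treated ip once daily days 6–12, n = 8. Day 13 colons opened, washed in ice-cold PBS, fixed overnight in 4% paraformaldehyde, paraffin-embedded. 5 μm sections stained with H&E and scored histologically, including inflammation severity.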

Experiment [6] concerns Mus musculus. Put plainly: Antiulcerative colitis activity in C57BL/6 mouse assessed as inhibition of DSS-induced shortening of colon length at 30 mg/kg, ip qd administered on day 6 to 12 post DSS-challenge measured on day 13. The arrangement: dose 30 mg/kg. The procedure, abridged:
as §2

The test system of experiment [7] is Mus musculus. Put plainly: Antiulcerative colitis activity in C57BL/6 mouse assessed as attenuation of DSS-induced lesions formation at 7.5 to 30 mg/kg, ip qd administered on day 6 to 12 post DSS-challenge measured on day 13 by hematoxylin/eosin staining-based assay. The procedure, abridged:
as §5

Experiment [8] deals with Mus musculus. Description: Antiinflammatory activity in ip dosed C57BL/6 mouse assessed as reduction of DSS-induced TNF-alpha production in colon administered qd on day 6 to 12 post DSS-challenge measured on day 13 by ELISA. The method, boiled down:
as §4

Experiment [9] concerns Mus musculus. Description: Antiulcerative colitis activity in C57BL/6 mouse assessed as recovery of DSS-induced body weight loss at 7.5 to 30 mg/kg, ip qd administered on day 6 to 12 post DSS-challenge measured on day 9. The procedure, abridged:
as §3

In experiment [10] the test system is Mus musculus. Put plainly: Antiinflammatory activity in DSS-treated C57BL/6 mouse assessed as effect on IL-10 production in colon at 7.5 to 30 mg/kg, ip qd administered on day 6 to 12 post DSS-challenge measured on day 13 by ELISA. The procedure, abridged: as §4
For experiment [11], the system named is Mus musculus. Description: Antiapoptotic activity in C57BL/6 mouse assessed as reduction of DSS-induced cleaved caspase-9 level in colon at 7.5 to 30 mg/kg, ip qd administered on day 6 to 12 post DSS-challenge measured on day 13 by Western blotting analysis. The procedure, abridged:
as §1

For experiment [12], the system named is Mus musculus. Put plainly: Antiinflammatory activity in ip dosed C57BL/6 mouse assessed as reduction of DSS-induced IL-6 production in colon administered qd on day 6 to 12 post DSS-challenge measured on day 13 by ELISA. The method, boiled down: as §4
In experiment [13] the test system is Mus musculus. Description: Antiulcerative colitis activity in C57BL/6 mouse assessed as attenuation of DSS-induced inflammatory cell infiltration at 7.5 to 30 mg/kg, ip qd administered on day 6 to 12 post DSS-challenge measured on day 13 by hematoxylin/eosin staining-based assay. The method, boiled down: as §5
In experiment [14] the test system is Mus musculus. Put plainly: In vivo inhibition of myeloperoxidase activity in colon homogenates of DSS-induced acute colitis C57BL/6 mouse model at 7.5 to 30 mg/kg, ip qd administered on day 6 to 12 post DSS-challenge measured on day 13. The procedure, abridged:
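Day 13 colons from DSS-colitic male C57BL/6 mice (2.0% DSS for 5 days; ip daily days 6–12; n = 8) were homogenized in 0.5% HTAB (1 mL/100 mg) and spun 19000g 15 min at 4 °C. Supernatant was mixed with 50 mmol pH 6.0 phosphate buffer containing 0.0005% o-dianisidine and 0.1% H2O2. Rate of OD460 change at 25 °C was read and expressed as units/g wet tissue.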

The subject of experiment [15] is Mus musculus. Put plainly: Antiinflammatory activity in DSS-induced acute colitis C57BL/6 mouse model assessed as upregulation of IkappaB-alpha protein expression at 15 to 30 mg/kg, ip qd administered on day 6 to 12 post DSS-challenge measured on day 13 by Western blotting analysis. The procedure, abridged:
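Male C57BL/6 mice received 2.0% DSS water for 5 days, then daily ip dosing in saline on days 6–12. On day 13, colon tissue was homogenized in ice-cold RIPA (0.1 g/mL). 50 μg protein was blotted on nitrocellulose and probed for IκBα overnight at 4 °C. ECL detection, normalized to β-actin by densitometry; n = 5.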

The subject of experiment [16] is Mus musculus. Description: Antiulcerative colitis activity in DSS-induced acute colitis C57BL/6 mouse model assessed as decrease in disease activity index at 15 to 30 mg/kg, ip qd administered on day 6 to 12 post DSS-challenge measured on day 13.

The source made the active and inactive calls. The rule behind the calls is not given here.

As to `O=C(O[C@@H]1O[C@@H]2COC(=O)c3cc(O)c(O)c(O)c3-c3c(cc(O)c(O)c3O)C(=O)O[C@H]([C@H]1O)[C@@H]2O)c1cc(O)c(O)c(O)c1`, the result in the experiment on Mus musculus [1], in the experiment on Mus musculus [3], with Mus musculus [5], with Mus musculus [7], in the experiment on Mus musculus [9] and in the experiment on Mus musculus [11] was Active. The result with Mus musculus [13], in the experiment with Mus musculus [15] and with Mus musculus [16] was Active. In the experiment with Mus musculus [2], the inhibition entry was “Dose-dependent effect”. Moreover, the Activity result in the experiment on Mus musculus [4], in the experiment with Mus musculus [8] and in the experiment on Mus musculus [12] was “Dose-dependent effect” in each case. The inhibition entry with Mus musculus [6] and with Mus musculus [14] was “Active” throughout. For the same compound, the result in the experiment with Mus musculus [10] was inactive.

These data come from ChEMBL document CHEMBL3091459, “Inhibitory effect of the gallotannin corilagin on dextran sulfate sodium-induced murine ulcerative colitis” (J Nat Prod, 2013).
